According to ChEMBL document CHEMBL4402547, “Synthesis and Pharmacological Characterization of Conformationally Restricted Retigabine Analogues as Novel Neuronal Kv7 Channel Activators” (J Med Chem, 2020):
Activity calls are given as the source filed them. The rule behind the calls is not given here.

How the values were obtained:
[1] = Photostability of compound in pH 7.4 buffer assessed as compound degradation at 100 ug/ml incubated for 6 hrs under natural solar light-irradiation by HPLC analysis relative to control
In short: (§1)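 DMSO solutions diluted in pH 7.4 buffer, held in 1 cm quartz cells and exposed to natural daylight. Light-shielded controls kept at 37°C in foil. Aliquots drawn at set intervals and parent compound loss measured by UHPLC: C18 column, 0.1% TFA water/acetonitrile gradient, 45°C, detection at 254 nm.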

[2] = target: T1, Potassium voltage-gated channel subfamily KQT member 2 (Homo sapiens, UniProt O43526); experiment: Activation of human Kv7.2 expressed in CHO cells assessed as increase in current amplitude at 10 uM measured at holding potential of -40 mV by whole cell patch clamp electrophysiology assay relative to control; type: cell-based
T1 sequence (O43526 whole entry, the tested form may be a part): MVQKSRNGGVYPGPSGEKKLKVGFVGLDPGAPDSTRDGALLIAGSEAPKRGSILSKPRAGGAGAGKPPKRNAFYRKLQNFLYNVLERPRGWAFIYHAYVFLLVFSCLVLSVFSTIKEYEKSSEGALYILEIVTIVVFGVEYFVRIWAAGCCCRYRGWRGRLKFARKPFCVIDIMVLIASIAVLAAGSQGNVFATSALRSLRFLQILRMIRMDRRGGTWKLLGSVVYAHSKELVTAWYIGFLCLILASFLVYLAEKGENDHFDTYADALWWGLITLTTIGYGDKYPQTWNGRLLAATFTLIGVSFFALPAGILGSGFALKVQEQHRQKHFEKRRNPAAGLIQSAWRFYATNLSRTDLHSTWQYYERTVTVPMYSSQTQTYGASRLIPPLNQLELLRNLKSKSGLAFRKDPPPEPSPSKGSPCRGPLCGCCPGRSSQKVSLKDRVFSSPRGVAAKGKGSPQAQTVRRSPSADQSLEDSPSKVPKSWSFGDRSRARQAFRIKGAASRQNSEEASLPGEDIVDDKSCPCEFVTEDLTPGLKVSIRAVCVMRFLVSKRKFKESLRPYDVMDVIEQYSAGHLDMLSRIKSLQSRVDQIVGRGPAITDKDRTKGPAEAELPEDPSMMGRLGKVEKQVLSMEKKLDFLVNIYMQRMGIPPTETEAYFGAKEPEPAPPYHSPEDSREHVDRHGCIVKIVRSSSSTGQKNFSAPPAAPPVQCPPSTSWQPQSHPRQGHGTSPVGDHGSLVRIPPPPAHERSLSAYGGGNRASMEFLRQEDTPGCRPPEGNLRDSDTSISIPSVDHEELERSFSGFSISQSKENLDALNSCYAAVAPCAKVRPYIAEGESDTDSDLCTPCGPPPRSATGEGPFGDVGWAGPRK
In short: (§2)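 CHO cells transiently co-transfected (Lipofectamine 2000, 4 μg total cDNA, EGFP marker) with human channel cDNA in pcDNA3.1, recorded 24 h later. Whole-cell patch clamp at 20–22°C, 3–5 MΩ pipettes, perfused extracellular solution pH 7.4. Held at −80 mV; 3-s ramps −80 to +20 mV ± 10 μM drug. Current at −40 mV with vs without drug expressed as ratio; ≥3 cells from ≥2 transfections, mean ± SEM.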

[3] = Photostability of compound in pH 7.4 buffer assessed as compound degradation at 100 ug/ml incubated for 4 hrs under natural solar light-irradiation by HPLC analysis relative to control; in short: as §1
[4] = target: T1, Potassium voltage-gated channel subfamily KQT member 2; experiment: Activation of human Kv7.2 expressed in CHO cells assessed as increase in current amplitude at 10 uM measured at holding potential of 0 mV by whole cell patch clamp electrophysiology assay relative to control; type: cell-based
In short: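 Transiently transfected CHO cells expressing human Kv7.2, whole-cell patch clamp at 20–22°C in HEPES-buffered saline pH 7.4. Cells held at −80 mV and ramped −80 to +20 mV over 3 s, before and during 10 μM drug. Ramp current at 0 mV taken as drug/control ratio; mean ± SEM of ≥3 cells, ≥2 transfections.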

[5] = Photostability of compound in pH 7.4 buffer assessed as compound degradation at 100 ug/ml incubated for 2 hrs under natural solar light-irradiation by HPLC analysis relative to control; in short: as §1
[6] = tested on: Potassium voltage-gated channel subfamily KQT member 2 (Homo sapiens), O43526 [F168L]; experiment: Activation of ICA-insensitive human Kv7.2 F168L mutant expressed in CHO cells assessed as increase in channel current amplitude at 10 uM measured at holding potential of -40 mV by whole cell patch clamp electrophysiology assay; type: cell-based; in short: as §2
Chain of Potassium voltage-gated channel subfamily KQT member 2 (Homo sapiens), O43526 [F168L] (O43526 whole entry F168L): as the sequence (O43526 whole entry, the tested form may be a part) above, with F168L counted along it

[7] = tested on: Potassium voltage-gated channel subfamily KQT member 2 (Homo sapiens), O43526 [W236L]; experiment: Activation of human Kv7.2 W236L mutant expressed in CHO cells assessed as channel current amplitude at 10 uM measured at holding potential of -40 mV by whole cell patch clamp electrophysiology assay; type: cell-based; in short: as §2
Chain of Potassium voltage-gated channel subfamily KQT member 2 (Homo sapiens), O43526 [W236L] (O43526 whole entry W236L): as the sequence (O43526 whole entry, the tested form may be a part) above, with W236L counted along it

Row | Compound | Activity [2] | Activity [4] | further results
1 | O=S(=O)(Nc1ccc2c(c1)CCN2Cc1ccc(F)cc1F)C1CCCCC1 | inactive | Active | Drug degradation [1]: > 99%; Drug degradation [3]: 81.7%; Drug degradation [5]: 33.5%
2 | O=S(=O)(Nc1ccc2c(c1)CCN2Cc1ccc(C(F)(F)F)cc1)C1CCCCC1 | inactive | inactive | –
3 | O=S(=O)(Nc1ccc2c(c1)CCN2Cc1ccc(F)c(F)c1)C1CCCCC1 | inactive | inactive | –
4 | O=C(Nc1ccc(Cl)nc1)c1ccc(F)c(F)c1 | Active | Active | Activity [6]: inactive; Activity [7]: Active
5 | O=S(=O)(Nc1ccc2c(ccn2Cc2ccc(C(F)(F)F)cc2)c1)C1CCCCC1 | inactive | inactive | –
6 | CC(C)[C@H]1CC[C@H](C)C[C@@H]1OC(=O)Nc1ccc2c(c1)CCN2Cc1ccc(F)cc1 | inactive | inactive | –
7 | O=[N+]([O-])c1cc(Br)ccc1CN1CCc2cc(NS(=O)(=O)C3CCCCC3)ccc21 | inactive | Active | –
8 | O=C(Nc1ccc2c(c1)CCN2Cc1ccc(F)cc1)C1CCCCC1 | inactive | inactive | –
9 | CCCCCCS(=O)(=O)Nc1ccc2c(c1)CCN2Cc1ccc(F)cc1 | inactive | inactive | –
10 | O=S(=O)(Nc1ccc2c(c1)CCN2Cc1ccc(F)cc1)c1ccccc1 | inactive | inactive | –
11 | O=C(Nc1ccc2c(c1)CCN2Cc1ccc(F)cc1)NC1CCCCC1 | inactive | inactive | –
12 | CCCCCCC(=O)Nc1ccc2c(c1)CCC/C2=C/c1ccc(C(F)(F)F)cc1 | inactive | inactive | –
13 | CC1CC(C)CN(S(=O)(=O)Nc2ccc3c(c2)CCN3Cc2ccc(F)cc2)C1 (stereo unspecified) | inactive | inactive | –
14 | O=S(=O)(Nc1ccc2c(c1)CCN2Cc1ccc(C(F)(F)F)cc1C(F)(F)F)C1CCCCC1 | inactive | inactive | –
15 | CCCCNCC(=O)Nc1ccc2c(ccn2Cc2ccc(C(F)(F)F)cc2)c1 | inactive | inactive | –
16 | O=S(=O)(CCC1CCCCC1)Nc1ccc2c(ccn2Cc2ccc(F)cc2)c1 | inactive | inactive | –
17 | COc1ccc(CN2CCc3cc(NS(=O)(=O)C4CCCCC4)ccc32)cc1 | inactive | Active | Drug degradation [1]: > 99%; Drug degradation [3]: 84.7%; Drug degradation [5]: 37.5%
18 | CCCCCCC(=O)Nc1ccc2c(c1)CCC/C2=C\c1ccc(C(F)(F)F)cc1 | inactive | inactive | –
19 | CCCCCCC(=O)Nc1ccc2c(c1)CCCC2Cc1ccc(C(F)(F)F)cc1 (racemic) | inactive | inactive | –
20 | CCCCS(=O)(=O)Nc1ccc2c(c1)CCN2Cc1ccc(F)cc1 | inactive | inactive | –

Row | Compound | Activity [2] | Activity [4] | further results
21 | O=S(=O)(Nc1ccc2c(c1)CCN2CCc1ccc(F)cc1)C1CCCCC1 | inactive | inactive | –
22 | CC1(C)[C@H]2CC[C@]1(CS(=O)(=O)Nc1ccc3c(c1)CCN3Cc1ccc(F)cc1)C(=O)C2 | inactive | inactive | –
23 | CCOC(=O)Nc1ccc2c(c1)CCN2Cc1ccc(F)cc1 | inactive | inactive | –
24 | CC1(C)[C@@H]2CC[C@@]1(CS(=O)(=O)Nc1ccc3c(c1)CCN3Cc1ccc(F)cc1)C(=O)C2 | inactive | inactive | –
25 | CC(C)(C)CNC(=N)Nc1ccc2c(c1)CCN2Cc1ccc(F)cc1 | inactive | inactive | –
26 | CCCCCCCCCCCCCCCC(=O)Nc1ccc2c(ccn2Cc2ccc(C(F)(F)F)cc2)c1 | inactive | inactive | –
27 | COc1ccc(Cn2ccc3cc(NS(=O)(=O)C4CCCCC4)ccc32)cc1 | inactive | inactive | –
28 | CCCCCCC(=O)Nc1ccc2c(ccn2Cc2ccc(O)cc2)c1 | inactive | inactive | –
29 | O=S(=O)(Nc1ccc2c(c1)CCN2Cc1ccc(F)cc1)N1CCCCCC1 | inactive | inactive | –
30 | CC(C)(C)CNC(=O)Nc1ccc2c(c1)CCN2Cc1ccc(F)cc1 | inactive | inactive | –
31 | CCCCCCC(=O)Nc1ccc2c(ccn2Cc2ccc(OCOC)cc2)c1 | inactive | inactive | –
32 | O=C(Cc1ccc(Cl)cc1)N1CCc2cc(NS(=O)(=O)C3CCCCC3)ccc21 | inactive | inactive | –
33 | O=S(=O)(Nc1ccc2c(ccn2Cc2ccc(F)cc2)c1)C1CCCCC1 | inactive | Active | Drug degradation [1]: 23.1%; Drug degradation [3]: 15.8%; Drug degradation [5]: 6.46%
34 | O=C(c1ccc(F)cc1)N1CCc2cc(NS(=O)(=O)C3CCCCC3)ccc21 | inactive | inactive | –
35 | CCOC(=O)Nc1ccc(NCc2ccc(F)cc2)nc1N | Active | Active | –
36 | O=C(CC1CCCCC1)Nc1ccc2c(c1)CCN2Cc1ccc(F)cc1 | inactive | inactive | –
37 | CC(=O)Nc1ccc2c(c1)CCN2Cc1ccc(F)cc1 | inactive | inactive | –
38 | CC(C)CS(=O)(=O)Nc1ccc2c(c1)CCN2Cc1ccc(F)cc1 | inactive | inactive | –
39 | CCCCN(C)CC(=O)Nc1ccc2c(ccn2Cc2ccc(C(F)(F)F)cc2)c1 | inactive | inactive | –
40 | COc1ccc(CN2c3ccc(NS(=O)(=O)C4CCCCC4)cc3CC2C)cc1 (racemic) | inactive | inactive | –
